UPR CHOP act: activators of apoptotic arm of unfolded protein response (CHOP) | CHO-CHOP luciferase reporter, UPR activation, luminescence; percent of tunicamycin response over DMSO baseline | activation, % at 10 µM | 330,000 tested, 0.34% active;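 active means at 10 µM dose, activation of 40% or more, normalized to positive control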
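System: CHO CHOP reporter cells. Amount: 500 cells per well. Buffer or medium: F12 medium, 10% FBS. Compound dosing: one dose, 10 µM in 0.5% DMSO. Incubation: 6 h compound exposure at 37 °C after overnight seeding. Technique: Steady-Glo luciferase luminescence. Benchmarks: tunicamycin and DMSO controls.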
XBP1 UPR activ: activators of adaptive arm of unfolded protein response (XBP1); CHO-XBP1 luciferase reporter, IRE1-XBP1 UPR activation, luminescence; percent of tunicamycin response, DMSO as zero; AID 463104; 330,000 tested, 0.33% active; activation, % at 20 µM;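 active means versus positive control, 20 µM dose yields 30% or more activation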
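Assay system: IRE1-XBP1 luciferase reporter CHO line. Input: 1000 cells/well. Buffer or medium: F12 with 10% serum. Doses: 20 µM, 1% DMSO. Times: overnight seeding at 37 °C, 6 h compound treatment at 37 °C. Technique: Steady-Glo luciferase glow luminescence, 10 min after reagent addition.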
ABHD5 PLIN5 PPI: blocks binding of human ABHD5 to perilipin-5. Q00G26+Q8WTS1. Split G. princeps luciferase complementation, luminescence, 4 h. inhibition, % at 4 µM. 360,000 tested, 0.78% active;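 active means inhibition above the mean inhibition across every tested compound plus 3 SD, cut at about 22% in these data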
Target sequence (Q00G26 whole entry, looked up): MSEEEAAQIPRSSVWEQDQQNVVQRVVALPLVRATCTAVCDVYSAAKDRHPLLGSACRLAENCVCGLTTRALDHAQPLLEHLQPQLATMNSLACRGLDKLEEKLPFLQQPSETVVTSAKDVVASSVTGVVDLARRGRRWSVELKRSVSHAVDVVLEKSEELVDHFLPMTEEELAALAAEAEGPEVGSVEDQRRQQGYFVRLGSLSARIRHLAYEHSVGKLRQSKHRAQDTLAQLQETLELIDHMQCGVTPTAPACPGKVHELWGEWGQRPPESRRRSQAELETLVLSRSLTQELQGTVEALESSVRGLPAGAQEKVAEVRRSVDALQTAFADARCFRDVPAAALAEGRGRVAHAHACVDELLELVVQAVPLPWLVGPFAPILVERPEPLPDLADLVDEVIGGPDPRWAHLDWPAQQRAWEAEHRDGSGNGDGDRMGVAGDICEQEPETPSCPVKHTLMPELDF
Target sequence (Q8WTS1 whole entry, looked up): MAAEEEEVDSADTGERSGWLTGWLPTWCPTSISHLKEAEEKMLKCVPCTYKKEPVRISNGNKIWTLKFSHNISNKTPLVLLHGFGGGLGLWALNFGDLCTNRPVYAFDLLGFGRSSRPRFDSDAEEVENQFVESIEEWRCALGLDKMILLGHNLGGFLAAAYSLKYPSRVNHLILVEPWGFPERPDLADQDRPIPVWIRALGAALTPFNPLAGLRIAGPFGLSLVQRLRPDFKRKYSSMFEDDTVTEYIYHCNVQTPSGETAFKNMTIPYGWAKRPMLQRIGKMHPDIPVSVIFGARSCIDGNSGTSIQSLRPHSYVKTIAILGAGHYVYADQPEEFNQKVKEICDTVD
Mdm2-MdmX inh: human Mdm2/MdmX binding inhibition. O15151+Q00987. SaOS-2 split-luciferase Mdm2/MdmX complementation, luminescence. inhibition, % at 8 µM. 330,000 tested, 3% active;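 active means inhibition of at least 50% at 8 µM in the primary screen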
Exocytosis inh: blocks lytic granule exocytosis | TALL-104 LAMP-1 surface exposure, flow cytometry; cells stimulated with thapsigargin and PMA | inhibition, % at 10 µM | 360,000 tested, 0.66% active;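 active means inhibition above about 55%, limit read from the data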
Mdm2-MdmX conf: human Mdm2/MdmX binding inhibition, confirmed | shares compounds with Mdm2-MdmX inh | luminescent assay | inhibition, % at 8 µM | 10,000 tested, 55% active | AID 489028; in the data active means inhibition above about 40%
FLuc counter: inhibits full-length luciferase, flagging false Mdm2/MdmX hits; shares compounds with Mdm2-MdmX inh; SaOS-2 full-length luciferase counterscreen, luminescence; inhibition, % at 8 µM; 6,200 tested, 77% active; AID 504607;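 active means mean inhibition at 8 µM reaching about 37%, which flags the compound as non-specific, limit read from the data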;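 further: p53-null SaOS-2 cells with luciferase driven by a doxycycline-inducible promoter; compound on cells about two nights before reading with doxycycline added after day one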
Each line names hits and unclear results; the compound was inactive in the other large screens (follow-up assays come after a bar, where shown). Rows were chosen to be rich in hits. Some 4% of all compounds tested hit in one or more screens of this group.

N#C/C(=C\c1ccc(-c2ccc(F)cc2)o1)C(=O)Nc1nc(-c2cccs2)cs1	Mdm2-MdmX inh 71.0 | Mdm2-MdmX conf inactive
CC(=O)c1ccc(NC(=O)c2ccc(NC(=O)c3ccco3)cc2)cc1	Mdm2-MdmX inh 71.4 | Mdm2-MdmX conf inactive
COc1cc(N)ccc1Nc1c2ccccc2nc2ccccc12	none (no result: UPR CHOP act, XBP1 UPR activ, Mdm2-MdmX inh)
CCOC(=O)c1c(CN2CCN(c3ccccc3)CC2)oc2ccc(O)cc12	none
Cc1cccc(COC[C@H](Cc2ccccc2)N2CCN(C(=O)c3ccc(C(F)(F)F)cc3)CCC2=O)c1	none (no result: UPR CHOP act, XBP1 UPR activ, Mdm2-MdmX inh)
O=C(c1cccc(N2CCCC2=O)c1)N1CCN(c2cccc(Cl)c2)CC1	Mdm2-MdmX inh 57.3 | Mdm2-MdmX conf 68.3 | FLuc counter 48.4
O=C1CC(c2ccc3c(c2)OCCO3)Oc2ccccc21 (stereo not given)	none
O=C(Nc1ccc(F)cc1F)Nc1csc2ccccc12	none
O=S(=O)(Nc1nc2ccccc2nc1Nc1ccc(N2CCOCC2)cc1)c1cc(Cl)ccc1Cl	Mdm2-MdmX inh 68 | Mdm2-MdmX conf inactive | FLuc counter 73
Fc1ccc(N2CCN(Cc3cnc(Cl)s3)CC2)cc1	none
O=[N+]([O-])c1cccc2c1ccc1ncccc12	Mdm2-MdmX inh 55.7 | Mdm2-MdmX conf inactive
CC1CCN(S(=O)(=O)c2ccc3c(c2)oc(=O)n3CC(=O)NCc2ccc3c(c2)OCO3)CC1	none
CN(C)C=Nc1ncc2c3ccccc3n(Cc3ccccc3)c2c1C#N	none
COc1cc(C(=O)NC(=S)Nc2cccc(-c3cc4ccccc4oc3=O)c2)cc(OC)c1OC	Mdm2-MdmX inh 52.8 | Mdm2-MdmX conf inactive
S=C(Nc1ccc(Cl)c(Cl)c1)NC1CCCCC1	Mdm2-MdmX inh 85 | Mdm2-MdmX conf 50 | FLuc counter 62
O=C(c1ccc(CS(=O)c2ccccc2Cl)o1)N1CCOCC1 (stereo not given)	none
O=C1c2ccccc2NC(c2ccc(Cl)cc2Cl)N1O (stereo not given)	Mdm2-MdmX inh 65 | Mdm2-MdmX conf 46 | FLuc counter inactive
COc1cc(/C=N/Nc2nc(Nc3ccccc3)nc(N3CCOCC3)n2)ccc1OC(=O)c1ccco1	Mdm2-MdmX inh 52 | Mdm2-MdmX conf inactive
CC1CCCCC1NC(=O)CCCn1c(=S)[nH]c2ccccc2c1=O (stereo not given)	none
CCOC(=O)C1=C(C)NC(=O)NC1c1c(OCC(=O)N2CCCCC2)ccc2ccccc12 (stereo not given)	none
CC(C)(C)c1cc(NC(=O)CCl)n(-c2ccccc2)n1	Mdm2-MdmX inh 79 | Mdm2-MdmX conf 58 | FLuc counter inactive
C=CCn1c(NCc2ccccc2OC)nc2ccccc21	none
COc1ccc(C(=O)c2ccc3oc(-c4ccc(OC)cc4)c(-c4ccc(O)cc4)c3c2)cc1	Mdm2-MdmX inh 66 | Mdm2-MdmX conf inactive
CCc1ccccc1Nc1nc(N)nc(COC(=O)c2cccn2C)n1	Mdm2-MdmX inh 54 | Mdm2-MdmX conf 62 | FLuc counter 196
CC(C)COCC(CN(Cc1ccccc1)c1ccccc1)N1CCCC1 (stereo not given)	Mdm2-MdmX inh 59.9 | Mdm2-MdmX conf inactive
COc1ccc(-c2c([C@H]3[C@@H]4C=CCC[C@@]4(C)C(=O)N3Cc3ccccc3)ccc3ccccc23)cc1OC	none
CCOc1cc(CNC2CCCC2)cc(Cl)c1OCc1ccc(F)cc1	Mdm2-MdmX inh 57.6 | Mdm2-MdmX conf 44.0 | FLuc counter 80.0
O=C1c2ccccc2NC(c2ccc(Cl)cc2Cl)N1Cc1ccccc1 (stereo not given)	none
CCOc1ccccc1N1CC(C(=O)NNC(=O)c2ccc(F)cc2)CC1=O (stereo not given)	none
COc1ccc2c(c1)C(C)=CC(C)(C)N2S(=O)(=O)c1ccc(C)cc1	Mdm2-MdmX inh 63 | Mdm2-MdmX conf 67 | FLuc counter 96
CCCc1cc(=O)[nH]c(SCC(=O)c2c(N)n(C3CC3)c(=O)[nH]c2=O)n1	Mdm2-MdmX inh 96 | Mdm2-MdmX conf inactive
COc1cccc(CNc2ncnc3ccc(-c4c(C)noc4C)cc23)c1	Mdm2-MdmX inh 85 | Mdm2-MdmX conf 73 | FLuc counter inactive
Cc1cc(C)cc(NC(=O)NCC2CCN(Cc3cc(C)ccc3C)CC2)c1	Mdm2-MdmX inh 50 | Mdm2-MdmX conf inactive
O=C(O)CCCCCCCCCCP(=O)(c1ccccc1)c1ccccc1	none
Cc1cc(C(C#N)c2ccc(Cl)cc2)c(Cl)cc1NC(=O)c1cc(I)cc(I)c1O (stereo not given)	Mdm2-MdmX inh 54 | Mdm2-MdmX conf inactive
COc1cccc([C@@H]2Oc3ccc(OC)cc3C(=O)[C@H]2OC(=O)N[C@H](C)C2CCCCC2)c1	none (no result: ABHD5 PLIN5 PPI, Exocytosis inh)
Cc1ccc(C(=O)c2cc([N+](=O)[O-])ccc2N2CCOCC2)cc1C	Mdm2-MdmX inh 51 | Mdm2-MdmX conf 61 | FLuc counter 60
CC(C)c1ccc(/C=C2\Oc3c(ccc(O)c3CN3CCN(C)CC3)C2=O)cc1	none
Cc1ccc(CN2CCC(c3cc(-c4ccc(Cl)cc4)n[nH]3)CC2)cc1	Mdm2-MdmX inh 64 | Mdm2-MdmX conf inactive | FLuc counter 74
COc1ccc(/C=C2\SC(=S)N(CCCC(=O)NNC(=O)c3ccccc3O)C2=O)cc1	Mdm2-MdmX inh 57 | Mdm2-MdmX conf 58 | FLuc counter 46
CCN1CCCC1CNC(=O)CSCc1nc(-c2ccccc2C)oc1C (stereo not given)	none
CC(=O)N1CCN(c2nc(C)nc3sc4c(c23)CCC(C)C4)CC1 (stereo not given)	none
Oc1c(C(c2ccccn2)N2CCCCC2)cc(Cl)c2cccnc12 (stereo not given)	Mdm2-MdmX inh 65.3 | Mdm2-MdmX conf 46.4 | FLuc counter 42.7
O=C(CSc1nc2nc(-c3cccs3)cc(C(F)(F)F)c2c(=O)[nH]1)Nc1ccc(F)c(F)c1	Mdm2-MdmX inh 73.9 | Mdm2-MdmX conf 46.4 | FLuc counter 80.4
CCCc1cc(=O)[nH]c(SCC(=O)N2CCc3cc(OC)c(OC)cc3C2)n1	none
O=C(O)c1ccc([N+](=O)[O-])c2c1C(=O)c1ccccc1C2=O	none
Cc1cc(C)n(-c2nc(NCCN(C)C)c3c4c(sc3n2)COC(C)(C)C4)n1	Mdm2-MdmX inh 65.3 | Mdm2-MdmX conf inactive | FLuc counter 62.9
O=C1CC(c2cccc(Br)c2)c2cc3c(cc2N1)CCC3 (stereo not given)	Mdm2-MdmX inh 67.0 | Mdm2-MdmX conf 41.9 | FLuc counter 67.9
CCOC(=O)CNC(=O)CSc1nnc(C)c(=O)[nH]1	none
Cc1cc(C)cc(NC(=O)CSc2ccc(-c3ccccn3)nn2)c1	Mdm2-MdmX inh 68 | Mdm2-MdmX conf 68 | FLuc counter inactive

Screening data deposited in PubChem by several laboratories.
